Assay results reported in ChEMBL document CHEMBL4387724, “2-Pyridineformamide N(4)-ring incorporated thiosemicarbazones inhibit MCF-7 cells by inhibiting JNK pathway” (Bioorg Med Chem Lett, 2019).

What was measured:
A-431 [1] = assay: Cytotoxicity against human A431 cells assessed as reduction in cell growth at 3 uM incubated for 72 hrs by MTT assay relative to control; assay type: functional; conditions: A-431, 72 h, read-out: GI
Method in brief: (§1)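 Cells grown in DMEM with 10% FBS and penicillin-streptomycin at 37 °C, 5% CO2, seeded at 3000 cells/well and attached overnight. Screening series given at 1, 3, 10, 100 μM; follow-up agent at 100 nM–3 μM; both 72 h, with 0.1% DMSO vehicle. MTT (5 mg/mL stock) added for 3 h at 37 °C, formazan dissolved in DMSO, absorbance read at 570 nm. Viability expressed as % of DMSO-treated wells from replicates.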

HeLa [2] = assay: Cytotoxicity against human HeLa cells assessed as reduction in cell growth at 10 uM incubated for 72 hrs by MTT assay relative to control; assay type: functional; conditions: read-out: GI; method in brief: as §1
MCF7 [3] = assay: Cytotoxicity against human MCF7 cells assessed as reduction in cell growth at 1 uM incubated for 72 hrs by MTT assay relative to control; assay type: functional; conditions: MCF7, 72 h, read-out: GI; method in brief: as §1
A-431 [4] = assay: Cytotoxicity against human A431 cells assessed as reduction in cell growth at 10 uM incubated for 72 hrs by MTT assay relative to control; assay type: functional; conditions: A-431, 72 h, read-out: GI; method in brief: as §1
MCF7 [5] = assay: Cytotoxicity against human MCF7 cells assessed as reduction in cell growth at 10 uM incubated for 72 hrs by MTT assay relative to control; assay type: functional; conditions: MCF7, 72 h, read-out: GI; method in brief: as §1
A-431 [6] = assay: Cytotoxicity against human A431 cells assessed as reduction in cell growth at 100 uM incubated for 72 hrs by MTT assay relative to control; assay type: functional; conditions: A-431, 72 h, read-out: GI; method in brief: as §1
HeLa [7] = assay: Cytotoxicity against human HeLa cells assessed as reduction in cell growth at 3 uM incubated for 72 hrs by MTT assay relative to control; assay type: functional; conditions: read-out: GI; method in brief: as §1
A-375 [8] = assay: Cytotoxicity against human A375 cells assessed as reduction in cell growth at 30 uM incubated for 72 hrs by MTT assay relative to control; assay type: functional; conditions: A-375, 72 h, read-out: GI
A-431 [9] = assay: Cytotoxicity against human A431 cells assessed as reduction in cell growth at 1 uM incubated for 72 hrs by MTT assay relative to control; assay type: functional; conditions: A-431, 72 h, read-out: GI; method in brief: as §1
A-431 [10] = assay: Cytotoxicity against human A431 cells assessed as reduction in cell growth incubated for 72 hrs by MTT assay; assay type: functional, cell-based; conditions: A-431, 72 h; method in brief: as §1
A-375 [11] = assay: Cytotoxicity against human A375 cells assessed as reduction in cell growth incubated for 72 hrs by MTT assay; assay type: functional, cell-based; conditions: A-375, 72 h; method in brief: as §1
A-375 [12] = assay: Cytotoxicity against human A375 cells assessed as reduction in cell growth at 100 uM incubated for 72 hrs by MTT assay relative to control; assay type: functional; conditions: A-375, 72 h, read-out: GI; method in brief: as §1
MCF7 [13] = assay: Cytotoxicity against human MCF7 cells assessed as reduction in cell growth incubated for 72 hrs by MTT assay; assay type: functional, cell-based; conditions: MCF7, 72 h; method in brief: as §1
A-375 [14] = assay: Cytotoxicity against human A375 cells assessed as reduction in cell growth at 1 uM incubated for 72 hrs by MTT assay relative to control; assay type: functional; conditions: A-375, 72 h, read-out: GI; method in brief: as §1
A-375 [15] = assay: Cytotoxicity against human A375 cells assessed as reduction in cell growth at 10 uM incubated for 72 hrs by MTT assay relative to control; assay type: functional; conditions: A-375, 72 h, read-out: GI; method in brief: as §1
HeLa [16] = assay: Cytotoxicity against human HeLa cells assessed as reduction in cell growth at 30 uM incubated for 72 hrs by MTT assay relative to control; assay type: functional; conditions: read-out: GI
HeLa [17] = assay: Cytotoxicity against human HeLa cells assessed as reduction in cell growth at 100 uM incubated for 72 hrs by MTT assay relative to control; assay type: functional; conditions: read-out: GI; method in brief: as §1
MCF7 [18] = assay: Cytotoxicity against human MCF7 cells assessed as reduction in cell growth at 3 uM incubated for 72 hrs by MTT assay relative to control; assay type: functional; conditions: MCF7, 72 h, read-out: GI; method in brief: as §1
HeLa [19] = assay: Cytotoxicity against human HeLa cells assessed as reduction in cell growth at 1 uM incubated for 72 hrs by MTT assay relative to control; assay type: functional; conditions: read-out: GI; method in brief: as §1
MCF7 [20] = assay: Cytotoxicity against human MCF7 cells assessed as reduction in cell growth at 30 uM incubated for 72 hrs by MTT assay relative to control; assay type: functional; conditions: MCF7, 72 h, read-out: GI
MCF7 [21] = assay: Cytotoxicity against human MCF7 cells assessed as reduction in cell growth at 100 uM incubated for 72 hrs by MTT assay relative to control; assay type: functional; conditions: MCF7, 72 h, read-out: GI; method in brief: as §1
HeLa [22] = assay: Cytotoxicity against human HeLa cells assessed as reduction in cell growth incubated for 72 hrs by MTT assay; assay type: functional, cell-based; method in brief: as §1
A-375 [23] = assay: Cytotoxicity against human A375 cells assessed as reduction in cell growth at 3 uM incubated for 72 hrs by MTT assay relative to control; assay type: functional; conditions: A-375, 72 h, read-out: GI; method in brief: as §1
A-431 [24] = assay: Cytotoxicity against human A431 cells assessed as reduction in cell growth at 30 uM incubated for 72 hrs by MTT assay relative to control; assay type: functional; conditions: A-431, 72 h, read-out: GI

Row | SMILES | inhibition of growth at 3 µM (A-431 [1]) | inhibition of growth at 10 µM (HeLa [2]) | inhibition of growth at 1 µM (MCF7 [3]) | inhibition of growth at 10 µM (A-431 [4]) | inhibition of growth at 10 µM (MCF7 [5]) | inhibition of growth at 100 µM (A-431 [6]) | inhibition of growth at 3 µM (HeLa [7]) | inhibition of growth at 30 µM (A-375 [8]) | inhibition of growth at 1 µM (A-431 [9]) | IC50 (A-431 [10]) | IC50 (A-375 [11]) | inhibition of growth at 100 µM (A-375 [12]) | IC50 (MCF7 [13]) | inhibition of growth at 1 µM (A-375 [14]) | inhibition of growth at 10 µM (A-375 [15]) | inhibition of growth at 30 µM (HeLa [16]) | inhibition of growth at 100 µM (HeLa [17]) | inhibition of growth at 3 µM (MCF7 [18]) | inhibition of growth at 1 µM (HeLa [19]) | inhibition of growth at 30 µM (MCF7 [20]) | further results
1 | Cc1cccc(/C(N)=N/NC(=S)N2CCCCC2)n1 | 36.6% | 83.5% | 19.5% | 47.8% | 39% | 77.5% | 68.9% | 80.9% | 35% | 12.4 µM | 1000 nM | 85.7% | 74 µM | 49.9% | 76.4% | 83.5% | 85.4% | 27.1% | 27% | 43% | inhibition of growth at 100 µM (MCF7 [21]): 54%; IC50 (HeLa [22]): 2000 nM; inhibition of growth at 3 µM (A-375 [23]): 63.2%; inhibition of growth at 30 µM (A-431 [24]): 65.2%
2 | Cc1cccc(/C(N)=N/NC(=S)N2CCOCC2)n1 | 45.8% | 85.4% | 11.7% | 68.1% | 39.1% | 84.8% | 65.7% | 74.3% | 47.2% | 4.3 µM | 14000 nM | 83.8% | 21.5 µM | 30.2% | 43.6% | 86.9% | 82.4% | 21.6% | 25.7% | 57.8% | inhibition of growth at 100 µM (MCF7 [21]): 74.7%; IC50 (HeLa [22]): 2200 nM; inhibition of growth at 3 µM (A-375 [23]): 34.7%; inhibition of growth at 30 µM (A-431 [24]): 80%
3 | N/C(=N\NC(=S)N1CCSCC1)c1ccc(F)cn1 | 61.2% | 70.5% | 30.6% | 61.8% | 38.1% | 86.6% | 62.9% | 78.7% | 48.7% | 1.2 µM | 900 nM | 83.2% | 21.4 µM | 55.1% | 70.9% | 81.7% | 88.1% | 35.4% | 19.6% | 58.8% | inhibition of growth at 100 µM (MCF7 [21]): 65.7%; IC50 (HeLa [22]): 1700 nM; inhibition of growth at 3 µM (A-375 [23]): 62.2%; inhibition of growth at 30 µM (A-431 [24]): 84.6%
4 | Cc1cccc(/C(N)=N/NC(=S)N2CCCCCC2)n1 | 44.1% | 71.7% | 6.3% | 45.8% | 21.5% | 76.7% | 63.6% | 70.3% | 42.8% | 14.7 µM | 1800 nM | 80.9% | 54.7 µM | 39.6% | 79.9% | 81.2% | 82.7% | 15.7% | 49.5% | 38.8% | inhibition of growth at 100 µM (MCF7 [21]): 70.2%; IC50 (HeLa [22]): 1000 nM; inhibition of growth at 3 µM (A-375 [23]): 64.5%; inhibition of growth at 30 µM (A-431 [24]): 63.5%
5 | N/C(=N\NC(=S)N1CCOCC1)c1ccccn1 | 43.1% | 56.3% | 14.7% | 69.4% | 66.7% | 84.6% | 40% | 15% | 29.2% | 4.8 µM | 680 nM | 14% | 4.7 µM | 26.8% | 18.3% | 82.8% | 87.2% | 44.5% | 12.7% | 78.1% | inhibition of growth at 100 µM (MCF7 [21]): 81.6%; IC50 (HeLa [22]): 7300 nM; inhibition of growth at 3 µM (A-375 [23]): 19.3%; inhibition of growth at 30 µM (A-431 [24]): 78.8%
6 | Cc1ccnc(/C(N)=N/NC(=S)N2CCN(c3ccccn3)CC2)c1 | 34.7% | 49.2% | 21% | 44% | 32.1% | 75.5% | 42.5% | 79.4% | 28.9% | 15.5 µM | 780 nM | 81% | 12.3 µM | 64.4% | 76% | 77% | 85.6% | 32.8% | 40.4% | 63.8% | inhibition of growth at 100 µM (MCF7 [21]): 63.4%; IC50 (HeLa [22]): 10500 nM; inhibition of growth at 3 µM (A-375 [23]): 74.8%; inhibition of growth at 30 µM (A-431 [24]): 65.7%
7 | Cc1cccc(/C(N)=N/NC(=S)N2CCSCC2)n1 | 51.7% | 67.6% | 7.3% | 53.2% | 22.5% | 80.7% | 54.6% | 73.1% | 42.8% | 2.6 µM | 1400 nM | 77.4% | > 100 µM | 47.2% | 62.6% | 85.3% | 81.6% | 20.6% | 46.5% | 38.6% | inhibition of growth at 100 µM (MCF7 [21]): 46.8%; IC50 (HeLa [22]): 1800 nM; inhibition of growth at 3 µM (A-375 [23]): 60.1%; inhibition of growth at 30 µM (A-431 [24]): 64.5%
8 | Cc1ccnc(/C(N)=N/NC(=S)N2CCSCC2)c1 | 34.7% | 39.2% | 3.89% | 60% | 62.5% | 79.6% | 40.4% | 84.9% | 34.6% | 7.2 µM | 1200 nM | 89.9% | 6.9 µM | 47.7% | 74.5% | 78.3% | 91.6% | 33.8% | 41.1% | 74.2% | inhibition of growth at 100 µM (MCF7 [21]): 76.8%; IC50 (HeLa [22]): 15500 nM; inhibition of growth at 3 µM (A-375 [23]): 67.2%; inhibition of growth at 30 µM (A-431 [24]): 75.3%
9 | Cc1ccnc(/C(N)=N/NC(=S)N2CCCCC2)c1 | 36.5% | 62.1% | 21.2% | 39.7% | 40.7% | 77.6% | 23.9% | 80% | 31.1% | 18.9 µM | 1900 nM | 85.6% | 18.8 µM | 33.5% | 81.2% | 69.1% | 70.8% | 29.4% | 15.3% | 61.7% | inhibition of growth at 100 µM (MCF7 [21]): 80.1%; IC50 (HeLa [22]): 7700 nM; inhibition of growth at 3 µM (A-375 [23]): 69.5%; inhibition of growth at 30 µM (A-431 [24]): 62.8%
